In publication PMC7064889 (Chembiochem, 2019):

Columns and labels:
Assay type in all cases: cell-based, human
M21L cells = experiment: flow cytometry uptake, M21L cells
Summary of the method: (§1)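 Cells (2×10^6) were incubated with fluorescently labelled cyclic RGD test peptide (30 μM) for 0, 10 or 30 min. They were washed with buffer and analysed by flow cytometry. The negative control received no peptide.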

M21 cells [1] = experiment: flow cytometry uptake, M21 cells
Summary of the method: as §1

M21 cells [2] = experiment: live cell imaging
Summary of the method: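 Cells were grown overnight on glass-slip chambers and counterstained with LysoTracker Red DND-99. They were then incubated 10 min with fluorescent test peptide: 5 μM for the non-PEGylated peptide, 10 μM for the 5 kDa PEGylated peptide. Washing was careful but thorough. Confocal live-cell microscopy followed, with z-stacking and gain set in the peptide channel.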

[3] = peptide 30 μM, 0, 10, 30 min, 37 °C, medium without FCS

c(RGDw(pyren‐1‐yl)K(PEG5000)) [peptide 2]
0 min sample versus negative control (no peptide), M21L (M21L cells; peptide 30 μM, 0 min): largely overlaps with the 0 min samples
flow cytometry fluorescence, M21L (M21L cells; [3]): not for αv deficient M21L cells
uptake in M21L cells (flow cytometry and live cell imaging) (M21L cells; αv-deficient M21L cells): no uptake in αv‐deficient M21L cells
mode of uptake (conclusion from flow cytometry and live cell imaging) (M21 cells [1]; M21 versus M21L cells, flow cytometry 30 μM plus imaging): integrin‐mediated endocytosis
0 min sample versus negative control (no peptide), M21 (M21 cells [1]; peptide 30 μM, 0 min): largely overlaps with the 0 min samples
uptake selectivity M21 versus M21L, flow cytometry (M21 cells [1]; peptide 30 μM, 0, 10, 30 min): uptake of peptide 2 only by M21 cells
flow cytometry fluorescence, M21 (M21 cells [1]; [3]): significant fluorescence
colocalization with lysosomes, M21 (M21 cells [2]; LysoTracker Red DND-99, 10 min, 37 °C, peptide 1 5 μM, peptide 2 10 μM): colocalizes largely with lysosomes
localization by z-stacking, M21 (M21 cells [2]; Z-stack, peptide 10 μM, 10 min): presence of peptide inside the cells
